Each structure is given as a SMILES string. ≈ marks a conversion by molar mass, not a printed value. Calls of active or inactive are those of the source. The rule behind the calls is not given here.

The subject of the first series is HGC-27. Kind of series: Cytotoxicity against human HGC-27 cells assessed as reduction in cell viability incubated for 72 hrs by MTT assay. In kind it is functional, cell-based. The note with it: HGC-27, 72 h. An outline of the steps: (§1)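 Cells resuspended in DMEM plus 10% FBS and seeded at 5 000 cells/well. They were incubated overnight at 37 °C in 5% CO2, then exposed to serial dilutions for 72 h at 37 °C. Medium was replaced with fresh medium containing 0.5 mg/mL MTT for 4 h, formazan dissolved in DMSO, and A540 read. Proliferation = A540 treated/control ×100%. IC50 is the concentration inhibiting proliferation by 50%.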
With `COc1cc(-c2c3c4cc(OC)c(O)cc4oc(=O)c3n3ccc4cc(O)c(OC)cc4c23)ccc1O` [LAMELLARIN D], the half-inhibitory concentration (IC50) was 236 nM.

For the molecule `COc1cc(-c2c3c4cc(OC)c(O[C@@H]5O[C@H](CO)[C@H](O)[C@H](O)[C@H]5O)cc4oc(=O)c3n3ccc4cc(O)c(OC)cc4c23)ccc1O`, the IC50 came to 90 nM.

As to `COc1cc2c(cc1O)oc(=O)c1c2c(-c2ccc(O[C@@H]3O[C@H](CO)[C@H](O)[C@H](O)[C@H]3O)c(OC)c2)c2c3cc(OC)c(O)cc3ccn21`, the IC50 was determined as 16600 nM.

In the case of `COc1cc2c(cc1O)oc(=O)c1c2c(-c2ccc(O[C@@H]3O[C@H](CO)[C@@H](O)[C@H](O)[C@H]3O)c(OC)c2)c2c3cc(OC)c(O)cc3ccn21`, the half-inhibitory concentration (IC50) is over 50000 nM.

The subject of another series is MDA-MB-231. Kind of series: Induction of cell cycle arrest in human MDA-MB-231 cells assessed as increase in accumulation of G2/M phase incubated for 24 hrs by PI staining based flow cytometry analysis. In kind it is functional. The note with it: dose 10-50 nM. In a few lines:
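MDA-MB-231 cells (5 × 10^5) seeded in six-well plates, cultured overnight at 37 °C, then treated at 10, 20 or 50 nM for 24 h. Lamellarin D was the positive control at 20 and 50 nM. Cells were trypsinized, washed twice in PBS and fixed in 70% ethanol overnight at −20 °C. After washing, cells were stained with propidium iodide. Phase distribution was read by flow cytometry.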
On the technique in general: A flow cytometer gives signals particle by particle.
Take `COc1cc(-c2c3c4cc(OC)c(O)cc4oc(=O)c3n3ccc4cc(O)c(OC)cc4c23)ccc1O` [LAMELLARIN D]: the Activity result was “Dose-dependent effect”.

A further series deals with A549. Kind of series: Cytotoxicity against human A549 cells assessed as reduction in cell viability incubated for 72 hrs by MTT assay. In kind it is functional, cell-based. The note with it: A549, 72 h. An outline of the steps:
as §1
On the technique in general: Formazan colour is commonly taken as a measure of viable cells.
With `COc1cc(-c2c3c4cc(OC)c(O)cc4oc(=O)c3n3ccc4cc(O)c(OC)cc4c23)ccc1O` [LAMELLARIN D], the IC50 came to 4 nM.

On to `COc1cc(-c2c3c4cc(OC)c(O[C@@H]5O[C@H](CO)[C@H](O)[C@H](O)[C@H]5O)cc4oc(=O)c3n3ccc4cc(O)c(OC)cc4c23)ccc1O`, for which the IC50 was found to be 20 nM.

With `COc1cc2c(cc1O)oc(=O)c1c2c(-c2ccc(O[C@@H]3O[C@H](CO)[C@H](O)[C@H](O)[C@H]3O)c(OC)c2)c2c3cc(OC)c(O)cc3ccn21`, the half-inhibitory concentration (IC50) is over 50000 nM.

Take `COc1cc2c(cc1O)oc(=O)c1c2c(-c2ccc(O[C@@H]3O[C@H](CO)[C@@H](O)[C@H](O)[C@H]3O)c(OC)c2)c2c3cc(OC)c(O)cc3ccn21`: the IC50 was over 50000 nM.

System in another series: not listed separately
Kind of series: Aqueous solubility of compound in deionized water by HPLC-HRMS analysis. It counts as physicochemical. The note with it: buffer.
`COc1cc(-c2c3c4cc(OC)c(O)cc4oc(=O)c3n3ccc4cc(O)c(OC)cc4c23)ccc1O` [LAMELLARIN D] displayed a solubility of 0.56 nM (≈ 0.28 ng/mL).

As for `COc1cc(-c2c3c4cc(OC)c(O[C@@H]5O[C@H](CO)[C@H](O)[C@H](O)[C@H]5O)cc4oc(=O)c3n3ccc4cc(O)c(OC)cc4c23)ccc1O`, the solubility came out at 0.12 nM (≈ 0.0794 ng/mL).

Regarding `COc1cc2c(cc1O)oc(=O)c1c2c(-c2ccc(O[C@@H]3O[C@H](CO)[C@H](O)[C@H](O)[C@H]3O)c(OC)c2)c2c3cc(OC)c(O)cc3ccn21`, the solubility is given as 0.49 nM (≈ 0.324 ng/mL).

With `COc1cc2c(cc1O)oc(=O)c1c2c(-c2ccc(O[C@@H]3O[C@H](CO)[C@@H](O)[C@H](O)[C@H]3O)c(OC)c2)c2c3cc(OC)c(O)cc3ccn21`, the solubility worked out at 0.41 nM (≈ 0.271 ng/mL).

In another series the test system is MDA-MB-231. As to the kind of experiment: Cytotoxicity against human MDA-MB-231 cells assessed as reduction in cell viability incubated for 72 hrs by MTT assay. It counts as functional, cell-based. The note with it: MDA-MB-231, 72 h. An outline of the steps:
as §1
Consider `COc1cc(-c2c3c4cc(OC)c(O)cc4oc(=O)c3n3ccc4cc(O)c(OC)cc4c23)ccc1O` [LAMELLARIN D], for which the half-inhibitory concentration (IC50) came out at 31 nM.

Regarding `COc1cc(-c2c3c4cc(OC)c(O[C@@H]5O[C@H](CO)[C@H](O)[C@H](O)[C@H]5O)cc4oc(=O)c3n3ccc4cc(O)c(OC)cc4c23)ccc1O`, the IC50 turned out to be 25 nM.

As to `COc1cc2c(cc1O)oc(=O)c1c2c(-c2ccc(O[C@@H]3O[C@H](CO)[C@H](O)[C@H](O)[C@H]3O)c(OC)c2)c2c3cc(OC)c(O)cc3ccn21`, the 50% inhibitory concentration (IC50) is over 50000 nM.

Regarding `COc1cc2c(cc1O)oc(=O)c1c2c(-c2ccc(O[C@@H]3O[C@H](CO)[C@@H](O)[C@H](O)[C@H]3O)c(OC)c2)c2c3cc(OC)c(O)cc3ccn21`, the half-inhibitory concentration (IC50) is over 50000 nM.

The target in the next series is T1, DNA topoisomerase 1 (Homo sapiens) (UniProt P11387).
T1 sequence (whole entry): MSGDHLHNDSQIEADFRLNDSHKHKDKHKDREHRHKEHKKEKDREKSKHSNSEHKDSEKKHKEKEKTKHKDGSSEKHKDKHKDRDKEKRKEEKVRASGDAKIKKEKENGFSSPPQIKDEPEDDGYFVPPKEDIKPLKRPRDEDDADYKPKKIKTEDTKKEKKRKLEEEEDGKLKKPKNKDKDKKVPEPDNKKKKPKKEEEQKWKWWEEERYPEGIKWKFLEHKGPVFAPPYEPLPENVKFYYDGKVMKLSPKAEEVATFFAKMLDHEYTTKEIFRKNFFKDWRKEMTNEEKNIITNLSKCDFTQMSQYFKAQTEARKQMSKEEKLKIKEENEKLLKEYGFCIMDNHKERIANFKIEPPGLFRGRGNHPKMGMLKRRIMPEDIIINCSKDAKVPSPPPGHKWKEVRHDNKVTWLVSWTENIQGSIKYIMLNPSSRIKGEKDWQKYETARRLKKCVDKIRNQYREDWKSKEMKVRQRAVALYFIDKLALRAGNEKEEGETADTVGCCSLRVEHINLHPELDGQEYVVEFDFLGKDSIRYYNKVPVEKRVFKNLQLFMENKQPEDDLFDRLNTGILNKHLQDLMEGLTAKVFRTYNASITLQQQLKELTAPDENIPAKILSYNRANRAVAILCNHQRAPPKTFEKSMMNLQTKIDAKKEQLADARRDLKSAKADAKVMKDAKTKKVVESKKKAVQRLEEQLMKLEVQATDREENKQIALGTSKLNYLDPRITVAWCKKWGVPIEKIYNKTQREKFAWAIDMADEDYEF
Kind of series: Inhibition of topoisomerase 1 (unknown origin) assessed as reduction in relaxation of supercoiled plasmid pBR322 DNA at 10 uM incubated for 30 mins by agarose gel electrophoresis.
Conditions: not given
In a few lines: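 Reaction mix held 10X Topo I buffer, supercoiled pBR322 (250 ng), Topo I (2 U) and compound at 10 µM, incubated 37 °C for 30 min. Stopped with 10% SDS, then proteinase K digestion for 30 min. Products run on 1% agarose without stain, post-stained with 4s Green for 50 min and imaged under UV. Read-out is loss of relaxation.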
For the molecule `COc1cc(-c2c3c4cc(OC)c(O)cc4oc(=O)c3n3ccc4cc(O)c(OC)cc4c23)ccc1O` [LAMELLARIN D], the inhibition result is “Active”.

In the case of `COc1cc2c(cc1O)oc(=O)c1c2c(-c2ccc(O[C@@H]3O[C@H](CO)[C@H](O)[C@H](O)[C@H]3O)c(OC)c2)c2c3cc(OC)c(O)cc3ccn21`, the inhibition entry is “Active”.

For `COc1cc2c(cc1O)oc(=O)c1c2c(-c2ccc(O[C@@H]3O[C@H](CO)[C@@H](O)[C@H](O)[C@H]3O)c(OC)c2)c2c3cc(OC)c(O)cc3ccn21`, the inhibition entry is “Active”.

The next series relates to HCT-116. Kind of series: Cytotoxicity against human HCT-116 cells assessed as reduction in cell viability incubated for 72 hrs by MTT assay. In kind it is functional, cell-based. The settings on record: HCT-116, 72 h. In a few lines:
as §1
Regarding `COc1cc(-c2c3c4cc(OC)c(O)cc4oc(=O)c3n3ccc4cc(O)c(OC)cc4c23)ccc1O` [LAMELLARIN D], the 50% inhibitory concentration (IC50) is 25 nM.

As for `COc1cc(-c2c3c4cc(OC)c(O[C@@H]5O[C@H](CO)[C@H](O)[C@H](O)[C@H]5O)cc4oc(=O)c3n3ccc4cc(O)c(OC)cc4c23)ccc1O`, the IC50 was 18 nM.

Turning to `COc1cc2c(cc1O)oc(=O)c1c2c(-c2ccc(O[C@@H]3O[C@H](CO)[C@H](O)[C@H](O)[C@H]3O)c(OC)c2)c2c3cc(OC)c(O)cc3ccn21`, the half-maximal inhibitory concentration (IC50) was 13700 nM.

Regarding `COc1cc2c(cc1O)oc(=O)c1c2c(-c2ccc(O[C@@H]3O[C@H](CO)[C@@H](O)[C@H](O)[C@H]3O)c(OC)c2)c2c3cc(OC)c(O)cc3ccn21`, the IC50 came out at 26200 nM.

In the next series the test system is HepG2. As to the kind of experiment: Cytotoxicity against human HepG2 cells assessed as reduction in cell viability incubated for 72 hrs by MTT assay. In kind it is functional, cell-based. The note with it: HepG2, 72 h. An outline of the steps: as §1
Take `COc1cc(-c2c3c4cc(OC)c(O)cc4oc(=O)c3n3ccc4cc(O)c(OC)cc4c23)ccc1O` [LAMELLARIN D]: the IC50 was 88 nM.

For `COc1cc(-c2c3c4cc(OC)c(O[C@@H]5O[C@H](CO)[C@H](O)[C@H](O)[C@H]5O)cc4oc(=O)c3n3ccc4cc(O)c(OC)cc4c23)ccc1O`, the IC50 came to 58 nM.

Regarding `COc1cc2c(cc1O)oc(=O)c1c2c(-c2ccc(O[C@@H]3O[C@H](CO)[C@H](O)[C@H](O)[C@H]3O)c(OC)c2)c2c3cc(OC)c(O)cc3ccn21`, the 50% inhibitory concentration (IC50) is over 50000 nM.

For the molecule `COc1cc2c(cc1O)oc(=O)c1c2c(-c2ccc(O[C@@H]3O[C@H](CO)[C@@H](O)[C@H](O)[C@H]3O)c(OC)c2)c2c3cc(OC)c(O)cc3ccn21`, the concentration for half-maximal inhibition (IC50) turned out to be 42900 nM.

In general, IC50 refers to the concentration that gives 50% inhibition. In general, solubility refers to how much of the substance goes into solution per volume. Low values mean little dissolved substance, high ones much dissolved substance.
